Values after ≈ are worked out from the molar mass of the structure shown. Active and inactive are the calls of the source. The calls are words filed in the database; no cut-off is given here.
Columns and labels:
Penicillium italicum [1] = assay: Antimicrobial activity against Penicillium italicum at 5 ug/mL by agar diffusion method; format: functional; conditions: read-out: IZ
[2] = system: Syncephalastrum racemosum; assay: Antimicrobial activity against Syncephalastrum racemosum at 5 ug/mL by agar diffusion method; format: functional; conditions: read-out: IZ
Candida albicans [3] = assay: Antimicrobial activity against Candida albicans at 5 ug/mL by agar diffusion method; format: functional; conditions: read-out: IZ
Staphylococcus aureus [4] = assay: Antimicrobial activity against Staphylococcus aureus at 5 ug/mL by agar diffusion method; format: functional; conditions: read-out: IZ
Pseudomonas aeruginosa [5] = assay: Antimicrobial activity against Pseudomonas aeruginosa at 5 ug/mL by agar diffusion method; format: functional; conditions: read-out: IZ
Bacillus subtilis [6] = assay: Antimicrobial activity against Bacillus subtilis at 5 ug/mL by agar diffusion method; format: functional; conditions: read-out: IZ
Escherichia coli [7] = assay: Antimicrobial activity against Escherichia coli at 5 ug/mL by agar diffusion method; format: functional; conditions: read-out: IZ
Aspergillus fumigatus [8] = assay: Antimicrobial activity against Aspergillus fumigatus at 2.5 ug/mL by agar diffusion method; format: functional; conditions: read-out: IZ
Penicillium italicum [9] = assay: Antimicrobial activity against Penicillium italicum at 2.5 ug/mL by agar diffusion method; format: functional; conditions: read-out: IZ
[10] = system: Syncephalastrum racemosum; assay: Antimicrobial activity against Syncephalastrum racemosum at 2.5 ug/mL by agar diffusion method; format: functional; conditions: read-out: IZ
Candida albicans [11] = assay: Antimicrobial activity against Candida albicans at 2.5 ug/mL by agar diffusion method; format: functional; conditions: read-out: IZ
Staphylococcus aureus [12] = assay: Antimicrobial activity against Staphylococcus aureus at 2.5 ug/mL by agar diffusion method; format: functional; conditions: read-out: IZ
Pseudomonas aeruginosa [13] = assay: Antimicrobial activity against Pseudomonas aeruginosa at 2.5 ug/mL by agar diffusion method; format: functional; conditions: read-out: IZ
Bacillus subtilis [14] = assay: Antimicrobial activity against Bacillus subtilis at 2.5 ug/mL by agar diffusion method; format: functional; conditions: read-out: IZ
Escherichia coli [15] = assay: Antimicrobial activity against Escherichia coli at 2.5 ug/mL by agar diffusion method; format: functional; conditions: read-out: IZ
Aspergillus fumigatus [16] = assay: Antimicrobial activity against Aspergillus fumigatus at 1.25 ug/mL by agar diffusion method; format: functional; conditions: read-out: IZ
Penicillium italicum [17] = assay: Antimicrobial activity against Penicillium italicum at 1.25 ug/mL by agar diffusion method; format: functional; conditions: read-out: IZ
[18] = system: Syncephalastrum racemosum; assay: Antimicrobial activity against Syncephalastrum racemosum at 1.25 ug/mL by agar diffusion method; format: functional; conditions: read-out: IZ
Candida albicans [19] = assay: Antimicrobial activity against Candida albicans at 1.25 ug/mL by agar diffusion method; format: functional; conditions: read-out: IZ
Staphylococcus aureus [20] = assay: Antimicrobial activity against Staphylococcus aureus at 1.25 ug/mL by agar diffusion method; format: functional; conditions: read-out: IZ
Pseudomonas aeruginosa [21] = assay: Antimicrobial activity against Pseudomonas aeruginosa at 1.25 ug/mL by agar diffusion method; format: functional; conditions: read-out: IZ
Bacillus subtilis [22] = assay: Antimicrobial activity against Bacillus subtilis at 1.25 ug/mL by agar diffusion method; format: functional; conditions: read-out: IZ
Escherichia coli [23] = assay: Antimicrobial activity against Escherichia coli at 1.25 ug/mL by agar diffusion method; format: functional; conditions: read-out: IZ
Aspergillus fumigatus [24] = assay: Antimicrobial activity against Aspergillus fumigatus by agar diffusion method; format: functional
Summary of the method: (§1)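 Agar diffusion on plates against bacteria and fungi. MIC taken as the lowest concentration giving no visible growth on the plate.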

[25] = system: Syncephalastrum racemosum; assay: Antimicrobial activity against Syncephalastrum racemosum by agar diffusion method; format: functional; summary of the method: as §1
Candida albicans [26] = assay: Antimicrobial activity against Candida albicans by agar diffusion method; format: functional; summary of the method: as §1
Staphylococcus aureus [27] = assay: Antimicrobial activity against Staphylococcus aureus by agar diffusion method; format: functional; summary of the method: as §1
Bacillus subtilis [28] = assay: Antimicrobial activity against Bacillus subtilis by agar diffusion method; format: functional; summary of the method: as §1
Hepatitis C virus = assay: Antiviral activity against HCV by cell based replicon assay; format: functional, Hepacivirus hominis
Summary of the method: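 HCV replicon cells plated at 1×10^4 per well. Next day incubated at 37 °C with serially diluted compound in DMEM with 2% FBS and 0.5% DMSO. HCV RNA copy number measured by quantitative RT-PCR on total cellular RNA. Each point is the average of five replicates. Cytotoxicity measured by MTS in parallel.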

Measles morbillivirus = assay: Antiviral activity against Measles virus infected in intracranially dosed hamster assessed as inhibition of subacute sclerosing panencephalitis; format: functional
Summary of the method: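 Hamsters under ether anesthesia injected intracranially, into the subarachnoid space at 2 mm depth, at 5, 10 and 20 mg/kg/day for 10 days. Four animals per group sacrificed on days 1–20. Brains homogenized in PBS and centrifuged, supernatant deproteinized with ethanol, then MIC in brain tissue determined by HPLC and bioassay.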

[29] = system: Radical scavenging activity; assay: Antioxidant activity assessed as DPPH free radical scavenging activity by measuring reduction in DPPH absorbance by ELISA relative to untreated control; format: functional; design: concentration or dose not given beside the values
Summary of the method: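 Test compounds dissolved in DMSO, ascorbic acid standard in water, both serially diluted. 10 µl sample added to 90 µl of 100 µM DPPH in methanol and kept in the dark at 37 °C for 30 min. Absorbance read at 515 nm. Blank is DMSO plus DPPH. % reduction = (A_B − A_A)/A_B × 100. Run in triplicate.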

[30] = Antioxidant activity assessed as inhibition of peroxynitrite-mediated 3-nitrotyrosine formation by HPLC; format: functional
Summary of the method: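 Tyrosine and peroxynitrite, each 100 µM, reacted with compound at 0–300 µM in 100 mM phosphate buffer pH 7.4 at 37 °C for 15 min. Peroxynitrite made from acidified H2O2 plus KNO2, quenched with NaOH, and kept on ice no longer than 30 min before use.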

MC-38 = assay: Antitumor activity against mouse Colon 38 cells implanted in iv dosed C57BL/6 mouse administered as single dose; format: functional, organism-based
Summary of the method: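 Female C57BL/6 mice, 6 weeks old, given about 30 mg Colon 38 tumor tissue s.c. in the flank. Randomized into groups of n = 5 when tumors reached about 300 mm3 (day 1). Compound in 5% glucose given as a single iv tail-vein dose on day 1; controls received 5% glucose. Tumor volume = (length × width²)/2 and body weight tracked.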

[31] = target: DNA topoisomerase 2-alpha (Mus musculus) (UniProt Q01320); assay: Inhibition of topoisomerase 2 from mouse P388 cells assessed as relaxation of pBR322 DNA by agarose gel electrophoresis relative to etoposide; format: cell-based
Sequence of DNA topoisomerase 2-alpha (Mus musculus) (Q01320 whole entry): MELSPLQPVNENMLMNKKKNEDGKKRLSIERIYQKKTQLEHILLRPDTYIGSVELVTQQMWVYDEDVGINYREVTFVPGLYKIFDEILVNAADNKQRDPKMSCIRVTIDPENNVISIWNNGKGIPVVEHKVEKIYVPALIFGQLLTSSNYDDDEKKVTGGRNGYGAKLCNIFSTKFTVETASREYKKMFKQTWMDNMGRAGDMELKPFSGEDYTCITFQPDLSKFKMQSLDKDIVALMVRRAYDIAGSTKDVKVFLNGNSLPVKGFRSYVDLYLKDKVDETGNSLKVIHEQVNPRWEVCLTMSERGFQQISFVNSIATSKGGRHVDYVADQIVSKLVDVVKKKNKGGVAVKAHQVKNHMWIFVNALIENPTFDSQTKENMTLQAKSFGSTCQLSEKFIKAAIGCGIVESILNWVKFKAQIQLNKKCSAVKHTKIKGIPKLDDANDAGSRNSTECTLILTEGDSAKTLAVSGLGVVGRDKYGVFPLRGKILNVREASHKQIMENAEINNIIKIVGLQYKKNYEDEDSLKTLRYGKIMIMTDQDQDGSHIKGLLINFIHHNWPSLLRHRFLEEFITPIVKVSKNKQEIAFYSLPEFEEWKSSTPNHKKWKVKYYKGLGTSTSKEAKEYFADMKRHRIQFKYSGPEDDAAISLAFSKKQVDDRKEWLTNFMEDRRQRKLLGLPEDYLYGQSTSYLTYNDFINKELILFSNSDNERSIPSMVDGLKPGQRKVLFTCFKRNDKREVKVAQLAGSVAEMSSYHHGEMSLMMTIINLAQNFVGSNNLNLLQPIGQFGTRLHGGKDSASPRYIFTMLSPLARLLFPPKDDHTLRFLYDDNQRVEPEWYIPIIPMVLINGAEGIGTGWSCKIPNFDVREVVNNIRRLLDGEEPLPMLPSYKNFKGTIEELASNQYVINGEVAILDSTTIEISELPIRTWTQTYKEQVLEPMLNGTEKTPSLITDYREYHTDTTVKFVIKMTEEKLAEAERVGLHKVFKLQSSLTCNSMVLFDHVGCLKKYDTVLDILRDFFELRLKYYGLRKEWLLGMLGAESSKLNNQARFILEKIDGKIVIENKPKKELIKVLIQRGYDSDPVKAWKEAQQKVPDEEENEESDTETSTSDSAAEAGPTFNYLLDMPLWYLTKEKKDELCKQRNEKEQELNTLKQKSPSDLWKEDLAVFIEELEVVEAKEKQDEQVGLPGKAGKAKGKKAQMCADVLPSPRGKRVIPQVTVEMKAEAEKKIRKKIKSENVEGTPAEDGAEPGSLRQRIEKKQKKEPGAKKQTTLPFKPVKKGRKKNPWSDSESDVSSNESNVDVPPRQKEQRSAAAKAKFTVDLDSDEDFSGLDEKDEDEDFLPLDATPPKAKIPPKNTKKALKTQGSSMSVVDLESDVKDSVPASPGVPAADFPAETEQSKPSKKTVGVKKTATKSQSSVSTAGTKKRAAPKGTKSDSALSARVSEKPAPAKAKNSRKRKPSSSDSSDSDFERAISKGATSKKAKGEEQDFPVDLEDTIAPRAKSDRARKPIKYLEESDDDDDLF
Summary of the method: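 Topoisomerase II purified from P388 cells. One unit relaxes 0.125 µg supercoiled pBR322 DNA, incubated with or without inhibitor at 30 °C for 1 h in 50 mM Tris-HCl pH 8.0, 100 mM KCl, 10 mM MgCl2, 0.5 mM DTT, 1 mM ATP and 30 µg/ml BSA. Products run on 0.7% agarose in TBE, stained with ethidium bromide and imaged under UV.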

[32] = target: T1, DNA topoisomerase 1 (Homo sapiens) (UniProt P11387); assay: Inhibition of topoisomerase 1 relative to etoposide
T1 sequence (whole entry): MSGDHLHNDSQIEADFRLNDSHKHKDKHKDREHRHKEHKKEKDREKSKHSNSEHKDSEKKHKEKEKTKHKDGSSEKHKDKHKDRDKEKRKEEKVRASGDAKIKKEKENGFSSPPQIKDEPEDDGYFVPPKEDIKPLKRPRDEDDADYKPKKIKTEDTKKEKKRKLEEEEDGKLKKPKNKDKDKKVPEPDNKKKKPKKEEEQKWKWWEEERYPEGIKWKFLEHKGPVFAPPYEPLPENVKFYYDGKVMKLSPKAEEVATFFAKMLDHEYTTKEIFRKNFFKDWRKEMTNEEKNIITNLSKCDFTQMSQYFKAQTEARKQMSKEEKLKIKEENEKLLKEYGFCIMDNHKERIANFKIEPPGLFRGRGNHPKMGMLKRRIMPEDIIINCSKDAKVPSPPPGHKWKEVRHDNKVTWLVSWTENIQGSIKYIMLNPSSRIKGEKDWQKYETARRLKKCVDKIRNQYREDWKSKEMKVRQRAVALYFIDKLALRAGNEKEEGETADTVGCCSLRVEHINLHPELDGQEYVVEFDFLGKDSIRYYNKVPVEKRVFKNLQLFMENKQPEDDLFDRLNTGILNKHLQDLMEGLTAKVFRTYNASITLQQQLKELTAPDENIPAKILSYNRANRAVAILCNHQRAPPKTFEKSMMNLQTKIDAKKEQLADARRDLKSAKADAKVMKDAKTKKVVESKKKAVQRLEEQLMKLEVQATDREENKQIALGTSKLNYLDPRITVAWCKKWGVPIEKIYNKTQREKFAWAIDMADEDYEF

Aspergillus fumigatus [33] = assay: Antimicrobial activity against Aspergillus fumigatus at 5 ug/mL by agar diffusion method; format: functional; conditions: read-out: IZ

SMILES: Cc1ccc(N/N=C2\CCCc3ccccc3C2=O)cc1
- zone of inhibition at 5 µg/mL (Penicillium italicum [1]): 0 mm
- zone of inhibition at 5 µg/mL [2]: 18 mm
- zone of inhibition at 5 µg/mL (Candida albicans [3]): 14 mm
- zone of inhibition at 5 µg/mL (Staphylococcus aureus [4]): 12 mm
- zone of inhibition at 5 µg/mL (Pseudomonas aeruginosa [5]): 0 mm
- zone of inhibition at 5 µg/mL (Bacillus subtilis [6]): 16 mm
- zone of inhibition at 5 µg/mL (Escherichia coli [7]): 7 mm
- zone of inhibition at 2.5 µg/mL (Aspergillus fumigatus [8]): 13 mm
- zone of inhibition at 2.5 µg/mL (Penicillium italicum [9]): 0 mm
- zone of inhibition at 2.5 µg/mL [10]: 12 mm
- zone of inhibition at 2.5 µg/mL (Candida albicans [11]): 6 mm
- zone of inhibition at 2.5 µg/mL (Staphylococcus aureus [12]): 8 mm
- zone of inhibition at 2.5 µg/mL (Pseudomonas aeruginosa [13]): 0 mm
- zone of inhibition at 2.5 µg/mL (Bacillus subtilis [14]): 6 mm
- zone of inhibition at 2.5 µg/mL (Escherichia coli [15]): 0 mm
- zone of inhibition at 1.25 µg/mL (Aspergillus fumigatus [16]): 9 mm
- zone of inhibition at 1.25 µg/mL (Penicillium italicum [17]): 0 mm
- zone of inhibition at 1.25 µg/mL [18]: 7 mm
- zone of inhibition at 1.25 µg/mL (Candida albicans [19]): 2 mm
- zone of inhibition at 1.25 µg/mL (Staphylococcus aureus [20]): 5 mm
- zone of inhibition at 1.25 µg/mL (Pseudomonas aeruginosa [21]): 0 mm
- zone of inhibition at 1.25 µg/mL (Bacillus subtilis [22]): 4 mm
- zone of inhibition at 1.25 µg/mL (Escherichia coli [23]): 0 mm
- MIC (Aspergillus fumigatus [24]): 0.313 µg/mL (≈ 1.12 µM)
- MIC [25]: 0.625 µg/mL (≈ 2.25 µM)
- MIC (Candida albicans [26]): 1.25 µg/mL (≈ 4.49 µM)
- MIC (Staphylococcus aureus [27]): 0.625 µg/mL (≈ 2.25 µM)
- MIC (Bacillus subtilis [28]): 0.625 µg/mL (≈ 2.25 µM)
- MIC (Hepatitis C virus): 1.14 µg/mL (≈ 4.1 µM)
- MIC (Measles morbillivirus): 7.06 µg/mL (≈ 25.4 µM)
- Activity [29]: 80.1%
- IC50 [30]: 56.3 µM
- Activity (MC-38): Active
- Ratio [31]: 4.27
- Ratio [32]: 4.2
- zone of inhibition at 5 µg/mL (Aspergillus fumigatus [33]): 22 mm

From ChEMBL document CHEMBL1152689, “Synthesis, tautomerism, and antimicrobial, anti-HCV, anti-SSPE, antioxidant, and antitumor activities of arylazobenzosuberones” (Bioorg Med Chem, 2009)
